How the values were obtained:
[1] = tested on: α-syn; experiment: 15N-HSQC titration binding studies with 15N-labeled α-syn; settings: for Binding locus on α-syn from titration shifts in 15N HSQC spectra: 200 or 400 µM α-syn, no added HFIP, 293 or 303 K
[2] = tested on: α-synuclein; experiment: Inhibition of HFIP-induced α-syn amyloid formation; type: biochemical; settings: for %-Inhib. of HFIP-induced α-syn amyloid formation: converted from the %-of-control ThT and CD values; for Formation of off-path (non-amyloid) precipitates in the inhibition assays: 2 vol-% HFIP assay, EGCG at 2:1 molar ratio
Outline: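 α-Syn (85 ± 5 μM; pH 6.6, 50 mM potassium phosphate, 50 mM NaCl) stirred at 37 ± 3 °C with test compound (1–4 molar equiv), then HFIP to 2 vol% after 4 h. Aliquots diluted to 4.5 μM α-syn every 2–6 h for CD, inhibitor-matched blank, [θ]218 and Δ[θ]196 read. At 16–18 h, ThT added (8-fold excess) and emission read. Values as %-of-uninhibited-control, converted to %-inhibition; mean of ≥2 experiments.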

[3] = tested on: α-syn; settings: cited from earlier work
[4] = NMR determination of folded state population of peptides; type: physicochemical; settings: 300K; for Folded state population (χF): based on NMR data
[5] = tested on: α-syn; experiment: CD and visual inspection of EGCG/α-syn mixtures; type: biochemical; settings: 100 µM α-syn, 1:1 α-syn:EGCG, 1.5 vol-% HFIP; β-sheet signature at 24 hours
[6] = tested on: α-syn; settings: on going from 1:1 to 5:1 EGCG/α-syn, published spectra; cited from earlier work

Binding locus on α-syn from titration shifts in 15N HSQC spectra [1]	Molecule	%-Inhib. of HFIP-induced α-syn amyloid formation ([2]; 1 molar equiv. inhibitor)	%-Inhib. of HFIP-induced α-syn amyloid formation ([2]; 2 molar equiv. inhibitor)	further results
Q109/E137-span	cyclo-(K-KLTVW-IpGK-WITVS-IpP) (head to tail) [cyclo-WW2]	~ 75%	> 90%	Inhibitory activity on α-syn β-structure / amyloid formation (in words) ([2]; 2:1 peptide to α-syn ratio, 2 vol-% HFIP): complete inhibition
–	RGAVVTGR-NH2 [reference compound]	–	< 25%	Inhibition of α-syn amyloid fibril formation ([3]; 2:1, 1:1 and 1:2 (peptide:α-syn) molar ratios): completely inhibit; Inhibitory activity on α-syn amyloid formation (in words) ([2]; 4 molar equivalents of the peptide, single experiment): absence of inhibitory activity
–	RWFYFN-DRGSGK-WEKRWD [cp-mWWhp]	–	< 20%	–
–	(Ac-YTTVCIRKYTG)2 (disulfide) [AcY-VCI-YTG]	–	~ 70%	Folded state population (χF) [4]: 0.84
–	(RYTTVCIRKYE)2 (disulfide) [RY-VCI-YE]	~ 50%	~ 80%	–
–	KCLTVW-IpGK-WITVCA (disulfide) [WW2-DS]	< 30%	~ 50%	–
isolated to the C-terminus	GKWITVS-IpPK-KLTVWIp [cp-WW2]	~ 35%	~ 65%	–
M116-E137 sequence segment	KKLTVW-IpGK-WITVSA [WW2]	~ 50%	~ 75%	–
–	RAVTW-NPATGK-WITVWE [RAVWW]	–	~ 60%	Formation of off-path (non-amyloid) precipitates in the inhibition assays [2]: did not produce off-path precipitates
–	RWEKRW-DRGSGR-WFYFND [mWWhp]	–	~ 50%	Formation of off-path (non-amyloid) precipitates in the inhibition assays [2]: did not produce off-path precipitates
–	(RYTTHCHRKYE)2 (disulfide) [RY-HCH-YE]	–	~ 70%	β-sheet population [4]: 28%; Folded state population (χF) [4]: 0.28±0.13
–	VAQKT-(N-Me)V	–	–	Inhibition of α-syn fibril formation ([3]; N-methylation of sites in residues 71–82): effective inhibitor

Molecule	Binding locus on α-syn from titration shifts in 15N HSQC spectra [1]	%-Inhib. of HFIP-induced α-syn amyloid formation ([2]; 1 molar equiv. inhibitor)	%-Inhib. of HFIP-induced α-syn amyloid formation ([2]; 2 molar equiv. inhibitor)	further results
O=C(O[C@@H]1Cc2c(O)cc(O)cc2O[C@@H]1c1cc(O)c(O)c(O)c1)c1cc(O)c(O)c(O)c1 [EGCG, (−)-Epi-gallocatechin-3-gallate, reference compound]	shifts at C-terminal sites	–	~ 65%	Time the random coil CD signature remained after HFIP addition [5]: 8 h; Upfield 1H shift for most α-syn HSQC peaks [6]: 0.04 ppm; Upfield shifts Δδ(1H) of α-syn HSQC peaks ([1]; 200 µM α-syn, 50 mM phosphate, pH 6.5, 303K, 5 molar equivalents of EGCG): 0.007 – 0.010 ppm
(RWTTHCHRKWE)2 (disulfide) [RW-HCH-WE]	very large shifts were observed at C-terminal sites	~ 65%	≥ 75%	β-sheet population [4]: 94%; Folded state population (χF) [4]: 0.94±0.02; Formation of off-path (non-amyloid) precipitates in the inhibition assays [2]: co-precipitates

Source: article PMC4332700 (RSC advances, 2015)
